Compound activity: PubChem BioAssay, several laboratories
SMARCA2 act – increases SMARCA2 function in MMTV reporter cells; activation, % at 9.1 µM; hit rate 1% among 370,000; AID 652017; MG213 cells, MMTV-luciferase reporter, dexamethasone, overnight; in the data active means activation above about 7.8%
ASAP1 inh – blocks human ASAP1-stimulated Arf1 GTP hydrolysis; inhibition, % at 16.5 µM; hit rate 0.19% among 360,000; GDP FP detection; AID 624377; Q9ULH1; in the data active means inhibition above about 25%
esBAF inh – inhibitors of esBAF chromatin remodeling in mouse ES cells. AID 602393. reporter increase, % at 12.5 µM. Bmi1-luciferase knock-in reporter, 24 h; 100% = twice the neutral-well signal. hit rate 2% among 350,000; in the data active means activation above about 40%;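 further: a rise in the Bmi1 reporter signal indicates esBAF inhibition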
ARFGAP1 inh – inhibits rat ARF GTPase activating protein 1; hit rate 0.26% among 360,000; inhibition, % at 16.5 µM; Q62848; Arfgap1-stimulated ARF1 GTP hydrolysis, GDP FP detection;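 active means inhibition above a per-plate limit, mean inhibition of low control wells plus 3 SD, cut at about 25% in these data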
Target sequence (Q62848 1-136 limits assumed): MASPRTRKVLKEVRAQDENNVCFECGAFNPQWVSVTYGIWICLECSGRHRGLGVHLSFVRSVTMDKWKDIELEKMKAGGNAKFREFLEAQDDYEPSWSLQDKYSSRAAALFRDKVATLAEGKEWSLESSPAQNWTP
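system = rat Arfgap1 catalytic domain, aa 1-136 | technique = FP, GDP Alexa 633 tracer displaced from anti-GDP antibody, 620/688 nm | compound = one concentration, 16.5 µM, DMSO 1.26% | medium = HEPES-based buffer, pH 7.5 | timing = compound-enzyme preincubation 20 min, reaction 120 min, detection 60 min, 25 °C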
ARFGAP1 confirm – confirmation of rat ARFGAP1 inhibitors; inhibition, % at 16.5 µM; ARFGAP1-stimulated ARF1 GTP hydrolysis, GDP tracer FP; shares compounds with ARFGAP1 inh; hit rate 30% among 890; AID 651608;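 active means average inhibition over triplicates above the hit cutoff set in the earlier primary screen, cut at about 25% in these data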
A number is an active result; . = inactive; / = no result given; + = active, no number. Hits are enriched below; roughly 2.6% of the tested compounds scored in any of these assays.

SMILES | SMARCA2 act | ASAP1 inh | esBAF inh | ARFGAP1 inh | ARFGAP1 confirm
Cc1cc2[nH]c(=O)c(=O)[nH]c2cc1S(=O)(=O)N1CCC(C)CC1 | . | . | . | 32.1 | .
COc1ccccc1C(=O)Nc1cccc(SC)c1 | . | . | / | . | /
NC1=NC(=O)/C(=C/c2cccc(-c3ccc(S(N)(=O)=O)cc3)c2)S1 | . | . | . | 28 | .
O=C(c1ccncc1)N1CCN(S(=O)(=O)c2cccc(Cl)c2)CC1 | . | . | . | 27 | .
CC(C)Cc1ccc(C(C)NC(=O)Cc2ccc(S(=O)(=O)N3CCOCC3)s2)cc1 (stereo not drawn) | . | . | / | 25.1 | .
COc1ccc(-c2nc(SCC(=O)Nc3cc(C)on3)n[nH]2)cc1 | / | / | . | / | /
CN(Cc1ccccc1)C(=O)c1nc[nH]c1C(=O)N(C)Cc1ccccc1 | . | . | . | 27 | .
COc1ccc(NC(=O)N(C)C[C@@H]2Oc3ccc(NS(=O)(=O)c4cccs4)cc3C(=O)N([C@@H](C)CO)C[C@H]2C)cc1 | / | / | . | / | /
C[C@H](CO)N1C[C@H](C)[C@H](CN(C)S(=O)(=O)c2ccc(F)cc2)OCCCC[C@H](C)Oc2ccc(NC(=O)CCC(F)(F)F)cc2C1=O | / | / | . | / | /
Fc1ccc(Nc2ccnc(Nc3ccc(F)cc3)n2)cc1 | . | . | / | 24.7 | .
COc1cccc(NC(=O)N2C[C@@H](O)COC[C@H]3O[C@H](CC(=O)NCCCN4CCOCC4)CC[C@@H]32)c1 | / | / | . | / | /
C[C@H]1CN([C@@H](C)CO)C(=O)Cc2cc(NC(=O)Nc3ccc4c(c3)OCO4)ccc2O[C@@H]1CN(C)Cc1ccc(Cl)c(Cl)c1 | / | / | . | / | /
COc1ccc2nc(NC(C)=O)sc2c1 | . | . | . | . | /
O=C(CSc1nc(N2CCCCC2)nc(N2CCCCC2)n1)c1ccccc1 | . | . | . | . | /
O=C(CN(CCc1ccccc1)C(=O)c1csnn1)NCc1ccc(F)cc1 | . | . | . | 27 | .
C[C@H](O)C#Cc1ccc2c(c1)O[C@@H](CN(C)CC1CCCC1)[C@H](C)CN([C@H](C)CO)S2(=O)=O | / | / | . | / | /
CC(=O)c1ccc(NC(=O)COC(=O)c2c3c(nc4ccccc24)/C(=C\c2cccs2)CCC3)cc1 | . | . | / | 32 | .
COc1ccccc1NS(=O)(=O)c1cc2c(cc1C)NC(=O)CO2 | . | . | . | 51.3 | .
O=C(Nc1nc(-c2cccc3ccccc23)cs1)c1ccc2c(c1)S(=O)(=O)c1ccccc1C2=O | . | . | . | 34 | .
C=CCN(CC=C)C(=S)Nc1ccc2nsnc2c1 | . | . | . | 32.5 | .
CC(C)C(=O)Nc1cc2c3c(c1)CCC(=O)N3CCC2 | . | . | . | 25 | .
COc1ccc(NC(=O)Nc2cccc3c2O[C@H](CN(C)CC2CCCCC2)[C@@H](C)CN([C@H](C)CO)C3=O)cc1 | / | / | . | / | /
CNC[C@@H]1OCCCC[C@H](C)Oc2ccc(NC(=O)Nc3c(C)noc3C)cc2C(=O)N([C@H](C)CO)C[C@@H]1C | / | / | . | / | /
CC#CCN(Cc1ccco1)C(=O)C1CCC(=O)N(CCc2cccc(F)c2)C1 (stereo not drawn) | . | . | . | 28 | .
O=C(CSc1ccc(Cl)cc1)N1CCOCC1 | . | . | . | . | /
SMILES | SMARCA2 act | ASAP1 inh | esBAF inh | ARFGAP1 inh | ARFGAP1 confirm
O=C(N/N=C/c1cc(Br)ccc1O)Nc1ccccc1 | . | . | / | 25 | .
Cc1ccc2nc(SCC(=O)Nc3cccc(Cl)c3)nc(=O)n2c1 | . | . | . | 31 | 50
CCCC#Cc1cnc2c(c1)C(=O)N([C@H](C)CO)C[C@@H](C)[C@@H](CN(C)C(=O)Nc1c(C)noc1C)O2 | / | / | . | / | /
CCC(=O)Nc1ccc(NC(=O)c2ccc3c(c2)OCO3)cc1 | . | . | . | . | /
CO[C@@H]1CC[C@@H]2CCN(C)C(=O)[C@H](C)CN(C)C(=O)c3cccc(C#N)c3OC[C@H]1O2 | / | / | . | / | /
C[C@@H]1CN([C@@H](C)CO)C(=O)c2cc(NC(=O)C3CC3)ccc2O[C@H]1CN(C)Cc1ccc(Cl)c(Cl)c1 | / | / | . | / | /
O=C(NCC1CCCCC1)[C@H]1[C@H](CO)[C@H]2Cn3c(cccc3=O)[C@H]2N1Cc1ccccn1 | / | / | . | / | /
O=C(NCc1cccnc1)c1ccc(COc2ccc(Cl)cc2)cc1 | . | . | . | 28 | .
COc1ccc(-n2c(SCC(N)=O)nc3sc4c(c3c2=O)CCN(C)C4)cc1 | . | . | . | 37 | 37
CN1CCCN(C(=O)CNC(=O)c2ccccc2F)CC1 | . | . | . | . | /
CN1c2ccsc2/C(=N/Nc2ccccc2)CS1(=O)=O | . | . | 57.8 | 28.7 | .
